For 96 compounds, cytotoxicity results are on record in ChEMBL document CHEMBL4513216, “Probing the Open Global Health Chemical Diversity Library for Multistage-Active Starting Points for Next-Generation Antimalarials” (ACS Infect Dis, 2020).

The data set in a line: Toxicity liver stage against HepG2, at 10uM. It is filed as cell-based. Also noted: test concentration 10 uM, cell line HepG2-A16-CD81EGFP. The note with it: human, HepG2-A16-CD81EGFP cells; read-out: INHIBITION
The method in brief:
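Uninfected HepG2-A16-CD81EGFP cells, 3 × 10^3 per well, 1536-well, plated on prespotted compound at 10 μM final, parasite-free screening media added to match infected plates; puromycin 10 μM positive, DMSO 0.5% negative; run in parallel with 48 h PbLuc assay at 37 °C, 5% CO2; viability by CellTiter-Glo luminescence, normalized to controls.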
Consider `CCOC(=O)Cn1ccc(O)c(Cc2ccc(Cl)cc2Cl)c1=O`, for which the cytotoxicity at 10 µM was 4.19%.

As for `COc1ccc2oc(C(C)NC(=O)NC3CCN(C)CC3)c(C)c2c1` (stereo unspecified), the cytotoxicity at 10 µM is 2.62%.

As to `Cc1noc([C@]23COC[C@H]2CN(S(=O)(=O)C2CC2)C3)n1`, the cytotoxicity at 10 µM was determined as 8.1%.

`CNC(=O)c1nc2c(s1)CCN(C(=O)c1ccccc1)CC2`: the cytotoxicity at 10 µM is 11.1%.

Consider `CS(=O)(=O)N1CC[C@@H]2O[C@@H](COCC(=O)N3CCCC3)CC[C@@H]21`, for which the cytotoxicity at 10 µM was -0.879%.

For `CC(C)NC(=O)N1CCN(C(=O)c2ccco2)CC2(CC(=O)N(C)C2)C1` (stereo unspecified), the cytotoxicity at 10 µM was found to be 6.15%.

For `COCCNC(=O)Cn1c(-c2ccc(Cl)cc2)nc(C)c(CCO)c1=O`, the cytotoxicity at 10 µM is -13.1%.

For `CCc1cnc2c(c1NCc1ccncc1)c(=O)n(C)c(=O)n2C`, the cytotoxicity at 10 µM is -12.1%.

With `Cc1ccc(N2CCN(C(=O)COc3ccccc3)CC2)nn1`, the cytotoxicity at 10 µM was -14.6%.

Consider `COCC1CN(Cc2cc(C)on2)Cc2cn(C)nc21` (stereo unspecified), for which the cytotoxicity at 10 µM was -6.07%.

Consider `O=c1c2c(ncn1CCCO)nc1n2CCC1`, for which the cytotoxicity at 10 µM is -3.89%.

For the compound `CCS(=O)(=O)Nc1ccn(Cc2cccc(F)c2)n1`, the cytotoxicity at 10 µM stood at 6.22%.

As for `COC(=O)c1ccc(NS(=O)(=O)c2cnc(NC(C)=O)s2)cc1`, the cytotoxicity at 10 µM was 9.35%.

On to `CC1(C)CC(=O)N(CC(=O)Nc2ccon2)c2ccccc21`, for which the cytotoxicity at 10 µM was -3.43%.

Consider `COCC(=O)N1CCCC1(C(=O)N(C)C)c1cnccn1` (stereo unspecified), for which the cytotoxicity at 10 µM is 3.96%.

Consider `CN(CC1(C)COC1)C(=O)c1cc(-c2ccnn2C)nc2ccccc12`, for which the cytotoxicity at 10 µM came out at 6.57%.

`COc1ccc(CN(C)[C@@H]2CN(S(=O)(=O)C(C)C)C[C@H]2O)cc1`: the cytotoxicity at 10 µM was found to be 0.465%.

Take `COc1ccc2c(c1)C(=O)NC1(CC2)CCN(Cc2cccnc2)C1` (stereo unspecified): the cytotoxicity at 10 µM is 0.295%.

Regarding `COc1ccccc1N1CCC(NCc2c(C)noc2C)C1` (stereo unspecified), the cytotoxicity at 10 µM stood at 1.81%.

As for `COc1ccc(F)cc1Cn1nc(C(N)=O)ccc1=O`, the cytotoxicity at 10 µM is -2.52%.

With `CC(C)Cn1ccnc1CNC(=O)NC(C)(C)c1nccs1`, the cytotoxicity at 10 µM is -5.66%.

For the compound `CC(NCCn1cccn1)c1ccccc1Cl` (stereo unspecified), the cytotoxicity at 10 µM is -5.03%.

On to `CCCC(C)CS(=O)(=O)NCc1cccnc1OC` (stereo unspecified), for which the cytotoxicity at 10 µM is -18%.

With `CNC(=O)NCCc1csc2ccccc12`, the cytotoxicity at 10 µM was 2.22%.

Consider `Cc1noc(C(C)Nc2ccc3oc(C)nc3c2)n1` (stereo unspecified), for which the cytotoxicity at 10 µM worked out at 1.81%.

Take `COC(=O)c1ccc2c(c1)CCCN2S(=O)(=O)c1cn(C)c(C)n1`: the cytotoxicity at 10 µM amounted to 3.94%.

As for `Cc1cc(NC(=O)NCc2ccncc2)ccc1OC(C)C`, the cytotoxicity at 10 µM was -8.36%.

Regarding `Cn1c(NCCN2CCCCCC2)c(C#N)c(=O)n(C)c1=O`, the cytotoxicity at 10 µM was determined as 0.0687%.

Turning to `CCc1ncc2c(n1)CN(Cc1cccc3c1OCCO3)CC2`, the cytotoxicity at 10 µM is -8.42%.

For `Cc1ccc(NS(=O)(=O)c2c[nH]c3ncccc23)nc1`, the cytotoxicity at 10 µM was 6.43%.

On to `Cc1cc(NS(=O)(=O)c2c[nH]c3ncccc23)no1`, for which the cytotoxicity at 10 µM is -1.69%.

For `CN(C(=O)[C@H]1CSCN1C(=O)OC(C)(C)C)C1CC1`, the cytotoxicity at 10 µM turned out to be 15.4%.

In the case of `Cc1cn2c(n1)CCC(NC(=O)CCOc1ccccc1F)C2` (stereo unspecified), the cytotoxicity at 10 µM was 5.27%.

With `Cc1nc(C)n(CC2CCCN(Cc3nnc(C4CC4)o3)C2)n1` (stereo unspecified), the cytotoxicity at 10 µM was -12.9%.

Regarding `COc1ccccc1C(=O)N1CCCC1c1nncn1CC(C)C` (stereo unspecified), the cytotoxicity at 10 µM was -2.96%.

With `Cc1oc2nc[nH]c(=O)c2c1C(=O)N1CCCC(n2cccn2)C1` (stereo unspecified), the cytotoxicity at 10 µM was -0.513%.

Regarding `O=C(C1CCCOC1)N1CCCCc2ccccc21` (stereo unspecified), the cytotoxicity at 10 µM was -5.51%.

As to `CSc1nc(C2CC2)nc(C)c1C(=O)NCc1ccco1`, the cytotoxicity at 10 µM was determined as 5.25%.

Take `COCCN1CCC(NCc2c(C(C)C)nn(C)c2N(C)C)CC1`: the cytotoxicity at 10 µM amounted to 11.6%.

Take `c1ccc(OCc2nc(CNCCn3cccn3)cs2)cc1`: the cytotoxicity at 10 µM is 7.53%.

For the compound `CCN(Cc1ccoc1)C(=O)NC1CCN(C(=O)OC(C)(C)C)C1` (stereo unspecified), the cytotoxicity at 10 µM came out at 3.65%.

For the compound `NC(=O)N1CCCN(CCc2nc(-c3cccc(Cl)c3)no2)CC1`, the cytotoxicity at 10 µM turned out to be 14.8%.

Consider `CS(=O)(=O)c1nnc(NC(=O)CCc2cccs2)[nH]1`, for which the cytotoxicity at 10 µM came to 8.91%.

In the case of `Cc1cnn(Cc2cc(F)ccc2F)c1NC(=O)C1COCCO1` (stereo unspecified), the cytotoxicity at 10 µM came to 21.5%.

As for `CN(C)C(=O)CN(C)C(=O)c1cnc(Cc2ccc(F)cc2)s1`, the cytotoxicity at 10 µM worked out at 8.66%.

Turning to `COc1cccc(CN(C)C(=O)Nc2ccc3c(c2)OCCO3)c1`, the cytotoxicity at 10 µM is -0.627%.

Consider `Cc1csc(N2CCN(Cc3ccccn3)CC2C)n1` (stereo unspecified), for which the cytotoxicity at 10 µM is -8.84%.

With `Cc1cc(C)n(CC2CCCN2C(=O)c2ccc3[nH]nnc3c2)n1` (stereo unspecified), the cytotoxicity at 10 µM is -13.1%.

For the compound `Cc1cccc(NC(=O)N2CC(C(=O)NC(C)C)C3(CCOCC3)C2)c1` (stereo unspecified), the cytotoxicity at 10 µM is -75%.

Consider `Cc1nc2c(c(N(C)C)n1)CCN(C(=O)c1ccc(N)nc1)C2`, for which the cytotoxicity at 10 µM was -8.26%.

As to `Cc1ccccc1C(C(=O)N(Cc1cnn(C)c1)CC(C)C)N(C)C` (stereo unspecified), the cytotoxicity at 10 µM was found to be 2.66%.

As for `CC(C)(CN1C[C@H](Nc2ncccn2)[C@@H](C2CC2)C1)N1CCOCC1`, the cytotoxicity at 10 µM was determined as 5.41%.

On to `CCC[C@H]1CN(C(=O)c2ccc3[nH]c(CO)nc3c2)C[C@@H]1N`, for which the cytotoxicity at 10 µM worked out at 3.96%.

For the compound `O=C(O)CC[C@@H]1CN(c2ncccc2F)CC[C@@H]1N1CCOCC1`, the cytotoxicity at 10 µM was -9.11%.

Take `O=C(c1ccoc1)N1CCCN(C(=O)c2ccc(C3CCCN3)s2)CC1` (stereo unspecified): the cytotoxicity at 10 µM came out at 1.27%.

For the compound `CC(Nc1ncnc2c1CCNCC2)c1nc2c(s1)CCCC2` (stereo unspecified), the cytotoxicity at 10 µM was determined as 1.28%.

With `O=C(CCc1cc(Cl)no1)N1CCCCC1CCN1CCOCC1` (stereo unspecified), the cytotoxicity at 10 µM is -9.97%.

Turning to `Clc1ccccc1OC1CN(CC2CCOC2)C1` (stereo unspecified), the cytotoxicity at 10 µM is -0.745%.

As to `Cc1nc2c(c(=O)n1C)CN(C(=O)C1CCCN(CC(N)=O)C1)C2` (stereo unspecified), the cytotoxicity at 10 µM is -6%.

Take `Cc1ncsc1CCN(C)C(=O)c1ncccc1O`: the cytotoxicity at 10 µM is -5.43%.

In the case of `COc1ccc(F)c(-c2ccnc(N)c2)c1`, the cytotoxicity at 10 µM worked out at 8.52%.

Take `O=C(O)CC1COCCN1Cc1ccccc1OCCc1ccccc1` (stereo unspecified): the cytotoxicity at 10 µM was 2.4%.

Turning to `O=C(CCCc1cn[nH]c1)N1C[C@@H](CN2CCOCC2)[C@@H](CO)C1`, the cytotoxicity at 10 µM was -15.8%.

As for `Cc1ccc(-n2ncc(C(=O)N3CCCC3c3cnn(C)c3)c2C)cc1` (stereo unspecified), the cytotoxicity at 10 µM was -7.79%.

For the compound `CC(C)CC(=O)NS(=O)(=O)c1ccc(C#N)cc1C(F)(F)F`, the cytotoxicity at 10 µM is -8.64%.

For the compound `CC(C(=O)Nc1ccc(N2CCCCC2)nc1)n1ccnc1` (stereo unspecified), the cytotoxicity at 10 µM is -29.8%.

For `CN(C)c1ccc(C(=O)N2CCN(c3cnccn3)CC2)cn1`, the cytotoxicity at 10 µM was -4.98%.

With `O=C(NCCNc1ncccn1)C1CC(=O)N(Cc2ccco2)C1` (stereo unspecified), the cytotoxicity at 10 µM was -8.78%.

Turning to `O=C(NCCCn1nc2ccccn2c1=O)Nc1ccccc1`, the cytotoxicity at 10 µM is -13.6%.

`Cn1nc2c(cc1=O)CN(Cc1coc(-c3ccccc3)n1)CC2`: the cytotoxicity at 10 µM is -4.5%.

Regarding `CC(C)n1cnnc1C1CCCN(C(=O)COCc2ccccc2)C1` (stereo unspecified), the cytotoxicity at 10 µM is -20.3%.

Consider `C1CC(c2noc(C3CC3)n2)N(Cc2nc(C3CC3)no2)C1` (stereo unspecified), for which the cytotoxicity at 10 µM was -12.8%.

`Cc1nn(C)c(C)c1C1COCCN1C(=O)c1cnc(N)c(Cl)c1` (stereo unspecified): the cytotoxicity at 10 µM was -8.21%.

In the case of `Nc1cc2c(nn1)CCN(C(=O)CC1CCCC1)C2`, the cytotoxicity at 10 µM is -6.31%.

Regarding `CC(NC(=O)c1cccs1)C(=O)NCc1cccnc1N1CCCCC1` (stereo unspecified), the cytotoxicity at 10 µM was -8.57%.

Regarding `CC(C)NC(=O)[C@@H]1CCO[C@@H]2CCN(c3ncccn3)C[C@@H]21`, the cytotoxicity at 10 µM stood at 7.92%.

Regarding `Cn1cccc1C(=O)N1CCO[C@H]2[C@H](OCc3cccnc3)CC[C@@H]21`, the cytotoxicity at 10 µM was determined as 7.2%.

With `Cn1cccc1C(=O)N1CC[C@@H]2[C@@H]1CC(=O)N2CCN1CCOCC1`, the cytotoxicity at 10 µM was -7.41%.

On to `CN1CC(=O)N(c2ccsc2)CC12CCN(C(=O)Nc1ccccc1)C2` (stereo unspecified), for which the cytotoxicity at 10 µM is -78.7%.

As to `CC1c2ncc(Cn3cncn3)n2CCN1C1CCOCC1` (stereo unspecified), the cytotoxicity at 10 µM came to 4.28%.

Consider `COCCN1CCO[C@@H]2CN(Cc3ccccc3OC)C[C@@H]2C1`, for which the cytotoxicity at 10 µM was -2.48%.

With `O=C(O)CN1CCC(C(F)(F)F)CC1`, the cytotoxicity at 10 µM stood at 17.2%.

`CN(C)C(=O)N1CC[C@H]2[C@H]1CCN2c1nncs1`: the cytotoxicity at 10 µM was -1.19%.

Consider `CN(C)[C@@H]1CCN(CC2CC2)[C@H]1Cc1cnn(C)c1`, for which the cytotoxicity at 10 µM was -76.9%.

Consider `CCN1CCOCC12CCN(c1ccc(C#N)cc1)CC2`, for which the cytotoxicity at 10 µM was -6.93%.

Consider `O=S(=O)(c1ccc(F)cc1)N1CC[C@H]2[C@H]1CCN2c1ncccn1`, for which the cytotoxicity at 10 µM was -2.85%.

`COCCN1CC[C@H]2OCC[C@@H](C(=O)N3CCCO3)[C@H]2C1`: the cytotoxicity at 10 µM amounted to 4.55%.

As to `Cc1cnc(N2CCN(C)c3ncccc3C2)nc1`, the cytotoxicity at 10 µM is -5.86%.

Take `O=C(c1ccco1)N1CCCC2(CN(Cc3cccs3)CCO2)C1` (stereo unspecified): the cytotoxicity at 10 µM is -2.3%.

As to `CNC(=O)CNC1CC2(CCN(c3ncccn3)CC2)c2ccccc21` (stereo unspecified), the cytotoxicity at 10 µM was determined as 4.68%.

Take `CCOCC(=O)N1Cc2[nH]nc(COCC3CC3)c2C1`: the cytotoxicity at 10 µM was 9.29%.

`O=C1CCCC2=C1C(c1ccccc1Cl)C1C(=O)NN=C1N2` (stereo unspecified): the cytotoxicity at 10 µM was -11.6%.

In the case of `CCCc1cc(N2CCC(NC3CCC(O)CC3)CC2)nc(C)n1` (stereo unspecified), the cytotoxicity at 10 µM was -4.35%.

As to `CC(C)c1cc(C(=O)N2C[C@@H]3CC[C@H]2CN(Cc2cccnc2)C3)no1`, the cytotoxicity at 10 µM was determined as 2.55%.

Consider `COc1cc(N2C[C@H]3CC[C@@H](C2)N(CC2CCC2)C3=O)ncn1`, for which the cytotoxicity at 10 µM was -1.15%.

For the compound `CC(C)CN1C[C@@H]2C[C@H](C(=O)Nc3cccnc3)[C@H](C1)O2`, the cytotoxicity at 10 µM was found to be 7.8%.
